From ChEMBL document CHEMBL1125777, “Nonpeptidic angiotensin II antagonists: synthesis and in vitro activity of a series of novel naphthalene and tetrahydronaphthalene derivatives” (J Med Chem, 1991)

Experiments:
[1] = molecular target: T1, Type-1 angiotensin II receptor B (Rattus norvegicus, UniProt P29089); assay: Binding affinity against angiotensin II receptor in rat smooth muscle cell preparations
T1 sequence (P29089 whole entry): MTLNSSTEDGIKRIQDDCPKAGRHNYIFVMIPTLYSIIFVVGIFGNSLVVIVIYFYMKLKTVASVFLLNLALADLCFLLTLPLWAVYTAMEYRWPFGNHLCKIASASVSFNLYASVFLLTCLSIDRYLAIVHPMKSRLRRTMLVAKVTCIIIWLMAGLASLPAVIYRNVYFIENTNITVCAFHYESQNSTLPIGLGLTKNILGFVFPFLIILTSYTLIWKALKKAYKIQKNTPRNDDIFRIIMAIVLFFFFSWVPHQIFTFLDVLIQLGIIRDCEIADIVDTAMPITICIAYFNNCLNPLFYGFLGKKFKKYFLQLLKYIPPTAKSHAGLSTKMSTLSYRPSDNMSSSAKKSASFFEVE
How it was run: (§1)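 Membranes from cultured rat aortic smooth muscle cells (passages 5-20, DMEM with 15% FCS). Bound/free separated by filtration, filter radioactivity counted. Nonspecific binding defined with 1 μM unlabeled AII. IC50 from four-parameter logistic fit. Duplicate tests.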

Oryctolagus cuniculus = species: Oryctolagus cuniculus; assay: Inhibition of all induced contractions of rabbit aortic rings; format: functional; settings: Aorta
How it was run: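 Thoracic aorta rings (2-3 mm) from male Chinchilla rabbits (2-2.5 kg), 2 g resting tension, modified Krebs-Henseleit, 37 °C, 95% O2/5% CO2, equilibrated ≥1 h. Isometric contraction to 10 nM angiotensin II every 20 min. After two control responses, graded compound concentrations (3-4 per ring) applied 5 min before each challenge. DMSO vehicle controls.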

[2] = molecular target: T1, Type-1 angiotensin II receptor B; assay: Binding affinity against Angiotensin II receptor in rat smooth muscle cell preparations
How it was run: as §1, with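 “FCS). 20-60 μg protein incubated 60 min at 25 or 30 °C with radiotracer (150 pM) and varying unlabeled competitor concentrations.” for “FCS).”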

| Structure (SMILES) | IC50 [1] [nM] | IC50 (Oryctolagus cuniculus) [nM] | IC50 [2] [nM] |
| --- | --- | --- | --- |
| CCCCc1nc(CO)c(Cl)n1Cc1ccc2c(c1)CCC(C(=O)O)C2 (stereo not given) | 1100 | 300 | – |
| CCCCc1nc(Cl)c(CO)n1Cc1ccc2c(c1)CCC(c1nnn[nH]1)C2 (stereo not given) | 5400 | 1900 | – |
| CCCCc1nc(Cl)c(CO)n1Cc1ccc2cc(-c3nn[nH]n3)ccc2c1 | 600 | 1600 | – |
| CCCCc1nc(Cl)c(CO)n1Cc1ccc2c(c1)CCC(C(=O)O)C2 (stereo not given) | 8900 | 1200 | – |
| CCCCc1nc(Cl)c(CO)n1Cc1ccc2c(c1)CCC(C)(C(=O)O)C2 (stereo not given) | – | 2200 | – |
| CCCCc1nc(CO)c(Cl)n1Cc1ccc2c(c1)CCC(C)(C(=O)O)C2 (stereo not given) | 2800 | 2700 | – |
| CCCCc1nc(CO)c(Cl)n1Cc1ccc2c(c1)CCC(c1nnn[nH]1)C2 (stereo not given) | – | 560 | – |
| CCCCc1nc(CO)c(Cl)n1Cc1ccc2cc(-c3nnn[nH]3)ccc2c1 | – | 120 | 200 |

More lines, now with the values ahead:

| IC50 [1] [nM] | IC50 (Oryctolagus cuniculus) [nM] | IC50 [2] [nM] | Structure (SMILES) |
| --- | --- | --- | --- |
| 1100 | 700 | – | CCCCc1nc(Cl)c(CO)n1Cc1cccc2c(-c3nn[nH]n3)cccc12 |
| – | 24 | – | CCCCc1nc(Cl)c(CO)n1Cc1ccc(-c2ccccc2-c2nnn[nH]2)cc1 [LOSARTAN] |
| 4100 | 2600 | – | CCCCc1nc(Cl)c(CO)n1Cc1cccc2cc(-c3nnn[nH]3)ccc12 |
| – | – | 20000 | CCCCc1nc(Cl)c(CO)n1Cc1ccc2ccc(-c3nn[nH]n3)cc2c1 |
